Assay type in all cases: functional
Experiment [1] is filed under the species Rattus norvegicus. Put plainly: Concentration required to inhibit 50% of the transport of [3H]choline into synaptosomes, using rat hippocampal synaptosomes. As to conditions: Hippocampus. Put shortly:
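Rat hippocampus dissected on ice, homogenized in 0.32 M sucrose; P2 pellet (12000g, 20 min) resuspended in sucrose. Synaptosomes incubated with [3H]choline and increasing inhibitor concentrations, 8 min at 30 °C; filtered, washed three times, lysed in water, tritium counted. High-affinity uptake = standard-medium minus sodium-free accumulation, per mg protein (Lowry); IC50 from percent inhibition.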

The species entered for experiment [2] is Cavia porcellus. Put plainly: Relative potency with respect to choline in isolated guinea pig ileum preparations.
The species named for experiment [3] is Cavia porcellus. Put plainly: Relative potency with respect to acetylcholine in isolated guinea pig ileum preparations. The method, boiled down:
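Guinea pig ileum segment in Tyrode's solution (NaCl 137 mM, KCl 2.68 mM, MgCl2 1.05 mM, CaCl2 1.80 mM, NaH2PO4 0.42 mM, NaHCO3 11.90 mM, glucose 5.55 mM), contents flushed. Contractions to 3–7 concentrations recorded by polygraph and compared against concentration responses to acetylcholine and choline.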

As usually defined, the IC50 is the concentration at which inhibition is half-maximal. Lower therefore signals greater potency in that assay. `CC(O)C[N+](C)(C)CBr.[Br-]` (stereo unspecified) displayed an IC50 in experiment [1] of 56 µM. In addition, in experiment [2], the Relative potency is recorded as 0.04. In the same order, the values of `CC1C[N+](C)(C)CO1.[Br-]` (stereo unspecified) are 200 µM and 2. The like results for `C[N+]1(C)CCOC1.[Br-]` were, in that order, 78 µM and 4.25. For the molecule `CC(=O)OCC[N+](C)(C)CI.[I-]`, in experiment [3], the Relative potency is given as 0.11. For the molecule `CC(=O)OCC[N+](C)(C)CBr.[Br-]`, the Relative potency in experiment [3] is 0.05.

Take `C[N+](C)(CBr)CCO.[Br-]`: inhibition in experiment [1] was half-maximal at 0.87 µM (IC50). This molecule had a Relative potency in experiment [2] of 0.14. In the same order, the values of `C[N+](C)(CCl)CCO.[I-]` are 0.92 µM and 0.13. The like results for `CC(O)C[N+](C)(C)CCl.[I-]` (stereo unspecified) were, in that order, 130 µM and 0.05.

`CC(=O)OC(C)C[N+](C)(C)CI.[I-]` (stereo unspecified): the Relative potency in experiment [3] was 0.02. Consider `C[N+](C)(CI)CCO.[I-]`, for which the IC50 in experiment [1] came out at 0.49 µM. The Relative potency in experiment [2] is 0.33.

As to `CC(O)C[N+](C)(C)CI.[I-]` (stereo unspecified), the IC50 in experiment [1] is 50 µM. The same molecule showed a Relative potency in experiment [2] of 0.1. For the molecule `CC(=O)OCC[N+](C)(C)CCl.[I-]`, the Relative potency in experiment [3] is 0.09. On to `CC(=O)OCC[N+](C)(C)C.[I-]` [ACETYLCHOLINE IODIDE], for which the Relative potency in experiment [3] came to 1.

These data come from ChEMBL document CHEMBL1125279, “Neurochemistry of aging. 2. Design, synthesis, and biological evaluation of halomethyl analogues of choline with high affinity choline transport inhibitory activity” (J Med Chem, 1991).
